Data from the RNAGym collection of RNA variant scans (doi:10.1101/gad.245936.114).
Variants at the floor of the assay were thinned out.

B1: tRNA (parent)
chain: CUCUCGGUAGCCAAGUUGGUUUAAGGCGCAAGACUUUAAUUUAUCACUACGAAAUCUUGAGAUCGGGCGUUCGACUCGCCCCCGGGAGAUUUUUUCCUCGAGCAA

Variants of: B1
Test: nonsense suppression (GFP-seq) (ratio to wild type); higher = more function; SUP4oc tRNA, yeast GFP reporter sort-seq
How it was run: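 Nonsense suppression (GFPSEQ) is the median GFP/RFP ratio of each sorting bin, weighted by the variant's estimated share of cells in that bin and expressed relative to the unmutated parent tRNA. Yeast strains carried genome-integrated variants of an ochre-suppressor tRNA from a library with ~3% random mutations, plus a galactose-driven GFP ochre reporter and RFP, and were grown in raffinose/galactose medium containing 80 mg/L adenine. Cells were sorted into GFP/RFP bins, each bin was Illumina-sequenced (phred ≥30), and variants were kept only with ≥100 reads and ≥30 cells.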
Work on C29U A30G yielded a nonsense suppression of 1.1.
In the case of C29U A30U, the nonsense suppression is reported as 0.124.
C29U A30C showed a nonsense suppression of 0.196.
In the case of G26C U55C, the nonsense suppression is reported as 0.0525.
G26C U55A gave a nonsense suppression of no more than 0.026.
In the case of G25A G61A G84C, the nonsense suppression is reported as no more than 0.026.
Variant G25A G73A has a nonsense suppression of 0.0508.
C27U U58A G59A showed a nonsense suppression of no more than 0.026.
Work on G25U C56A G86U yielded a nonsense suppression of no more than 0.026.
With A30C A54U A60G A74U the nonsense suppression was no more than 0.026.
Work on C29A G73A yielded a nonsense suppression of no more than 0.026.
C27A G61U G86U showed a nonsense suppression of no more than 0.026.
With G26C C81U the nonsense suppression was no more than 0.026.
Work on G28A G66C A87U yielded a nonsense suppression of no more than 0.026.
Work on C27G U58A U63A yielded a nonsense suppression of no more than 0.026.
Variant G26U A31C G65C has a nonsense suppression of no more than 0.026.
C29A G65C U71G gave a nonsense suppression of no more than 0.026.
Variant A24U U58C G85A has a nonsense suppression of no more than 0.026.
Work on C27G U71G yielded a nonsense suppression of no more than 0.026.
With C29U G61U the nonsense suppression was 0.754.
With C29U G61A the nonsense suppression was 0.83.
For C29U G61C, the nonsense suppression was 0.0261.
For G25A G59C U63C, the nonsense suppression was no more than 0.026.
C29A U55G showed a nonsense suppression of no more than 0.026.
Work on C27G A87G yielded a nonsense suppression of 0.0273.
G25U C34A U71A U76A gave a nonsense suppression of no more than 0.026.
For G25A C75G G78A, the nonsense suppression was no more than 0.026.
For C27U G65A, the nonsense suppression was 0.0374.
For C27U G65U, the nonsense suppression was no more than 0.026.
Work on C27G U57C G59U G86U yielded a nonsense suppression of no more than 0.026.
A24U A87G showed a nonsense suppression of 0.147.
Variant G26C U57A G73A has a nonsense suppression of no more than 0.026.
In the case of C27A G84A G86C, the nonsense suppression is reported as no more than 0.026.
With G28A A60G the nonsense suppression was 1.07.
G25C A30G A33U gave a nonsense suppression of no more than 0.026.
In the case of C27A U35C G66C G88C, the nonsense suppression is reported as no more than 0.026.
G25U U63C C79A gave a nonsense suppression of no more than 0.026.
For C27G U55A A60C, the nonsense suppression was 0.809.
For C27A G78U, the nonsense suppression was 0.0309.
For G25U U58G C68G, the nonsense suppression was no more than 0.026.
Variant G25C G28C A62U has a nonsense suppression of no more than 0.026.
A30G C77U gave a nonsense suppression of no more than 0.026.
For G25U G61A G67U, the nonsense suppression was no more than 0.026.
C27U U55C C56A G88U showed a nonsense suppression of no more than 0.026.
G25U A54U G78C gave a nonsense suppression of no more than 0.026.
Work on G28A G84A G86C yielded a nonsense suppression of no more than 0.026.
C29U U35C U58G C64U G66C showed a nonsense suppression of no more than 0.026.
For C27U A74C, the nonsense suppression was 0.0355.
A30G C72G gave a nonsense suppression of 0.0409.
Work on A30C U70C yielded a nonsense suppression of no more than 0.026.
For G26U C34U, the nonsense suppression was no more than 0.026.
A24U A54U gave a nonsense suppression of 0.208.
Variant A30G G78A has a nonsense suppression of 0.101.
Work on A30G G85A yielded a nonsense suppression of 0.793.
Variant A30G G85C has a nonsense suppression of no more than 0.026.
With C27G G28A the nonsense suppression was no more than 0.026.
G28C G73U showed a nonsense suppression of 0.0322.
With G25U G73U the nonsense suppression was no more than 0.026.
In the case of A30G U71A, the nonsense suppression is reported as 0.05.
A30G U55G U63G C64A gave a nonsense suppression of no more than 0.026.
Work on G25A U57C yielded a nonsense suppression of no more than 0.026.
C27G A33U C34G C83G G85A showed a nonsense suppression of no more than 0.026.
With C27U A62U the nonsense suppression was 0.0346.
C27U A62G gave a nonsense suppression of no more than 0.026.
In the case of C29U A30G A54C C75A, the nonsense suppression is reported as 0.0386.
A24U G84A gave a nonsense suppression of 0.0448.
In the case of A24U G84C, the nonsense suppression is reported as 0.107.
Variant C29G A33G G67A U71G G86A has a nonsense suppression of 1.12.
Variant C29U A60U has a nonsense suppression of 1.18.
Work on C29U A60G yielded a nonsense suppression of 0.114.
G28C U63C showed a nonsense suppression of 0.114.
In the case of G28C U63A, the nonsense suppression is reported as 0.225.
G28C A89G gave a nonsense suppression of 0.0403.
Work on C29G G59A C80G yielded a nonsense suppression of no more than 0.026.
With C29G A87G the nonsense suppression was no more than 0.026.
Work on G28U U35A yielded a nonsense suppression of no more than 0.026.
In the case of G25C A54U, the nonsense suppression is reported as 0.0708.
Work on G28A A54C C68U yielded a nonsense suppression of 0.18.
For C27A C29A U71C C79U, the nonsense suppression was no more than 0.026.
In the case of G25A G26C, the nonsense suppression is reported as no more than 0.026.
In the case of C27U A30U G85C, the nonsense suppression is reported as no more than 0.026.
Variant G25A G32U has a nonsense suppression of no more than 0.026.
For G25U U63G, the nonsense suppression was 0.0371.
With G28U A62G U63A A74C the nonsense suppression was no more than 0.026.
For A30G A31G A60U, the nonsense suppression was 0.726.
G25U G61U C68U gave a nonsense suppression of no more than 0.026.
For A30G G59A G73C, the nonsense suppression was no more than 0.026.
Work on G28A A33G yielded a nonsense suppression of 0.161.
With G28A A33U the nonsense suppression was 0.0279.
For C29U C68U, the nonsense suppression was 0.272.
Variant G25U C34U G59A has a nonsense suppression of 1.15.
G28C showed a nonsense suppression of 1.17.
G28A showed a nonsense suppression of 0.975.
G28A C56G A89C gave a nonsense suppression of no more than 0.026.
For C29U U57G G85C, the nonsense suppression was no more than 0.026.
With C29U U76C the nonsense suppression was 0.772.
For C29U U76A, the nonsense suppression was 0.224.
Work on G28A C29U yielded a nonsense suppression of 1.15.
Work on G25A G32U U71G yielded a nonsense suppression of no more than 0.026.
For G28A A54U, the nonsense suppression was 1.1.
In the case of G28A A54C, the nonsense suppression is reported as 0.878.
In the case of G25C C77U C80G, the nonsense suppression is reported as no more than 0.026.
C27A A87U showed a nonsense suppression of no more than 0.026.
Variant G28A A31G has a nonsense suppression of 0.98.
For G28U A33C U63A U71G, the nonsense suppression was no more than 0.026.
For G26C G61A, the nonsense suppression was no more than 0.026.
G26A A31C showed a nonsense suppression of no more than 0.026.
With G25A U70C G73U the nonsense suppression was no more than 0.026.
For G28A G67A, the nonsense suppression was 0.209.
Variant C29A G85A has a nonsense suppression of 0.115.
Work on C29A A60G yielded a nonsense suppression of 0.0331.
Work on C27A U55G G61A C83G yielded a nonsense suppression of no more than 0.026.
Variant C29U G84A has a nonsense suppression of 0.0288.
In the case of C29G U58A, the nonsense suppression is reported as no more than 0.026.
For G28U U76A, the nonsense suppression was no more than 0.026.
Variant G28C G67A has a nonsense suppression of 0.0635.
C27G G66U showed a nonsense suppression of no more than 0.026.
A24U U35G A89G gave a nonsense suppression of no more than 0.026.
C29A A30C gave a nonsense suppression of no more than 0.026.
Variant G28A G78C has a nonsense suppression of 0.0938.
Work on C27G C68G G84A yielded a nonsense suppression of no more than 0.026.
For A30C U55A, the nonsense suppression was no more than 0.026.
Variant G28A G66A has a nonsense suppression of 0.152.
With G26U A74C U76G the nonsense suppression was no more than 0.026.
Variant C27A A30C A60G C77G C81A has a nonsense suppression of no more than 0.026.
Work on A24U C29A C79U yielded a nonsense suppression of no more than 0.026.
With G28C A33U C82U A89U the nonsense suppression was no more than 0.026.
With C27U A31U the nonsense suppression was 0.0324.
C27A U55C showed a nonsense suppression of 0.0902.
C27G C81G gave a nonsense suppression of no more than 0.026.
Variant C29G C34G has a nonsense suppression of no more than 0.026.
G28C G84C showed a nonsense suppression of 0.239.
For C27G C79A, the nonsense suppression was no more than 0.026.
G25A C56G C79U gave a nonsense suppression of no more than 0.026.
Work on C27G U57C U58G G66A C68G yielded a nonsense suppression of no more than 0.026.
For A24U G61C, the nonsense suppression was no more than 0.026.
With A24U G61A the nonsense suppression was 0.124.
G26C G78U C82A gave a nonsense suppression of no more than 0.026.
G28C G85U showed a nonsense suppression of 0.208.
In the case of G28U A54U, the nonsense suppression is reported as no more than 0.026.
For G25A A30C, the nonsense suppression was no more than 0.026.
Variant A30G C79U has a nonsense suppression of 0.207.
G25C C34A A87G gave a nonsense suppression of no more than 0.026.
Work on G28C G61C yielded a nonsense suppression of 0.386.
G25C U63A gave a nonsense suppression of no more than 0.026.
G28C C79A G85C gave a nonsense suppression of 0.0328.
Work on G28U G61U yielded a nonsense suppression of 0.191.
G28U G61C gave a nonsense suppression of 0.321.
Variant C27U has a nonsense suppression of 0.183.
In the case of C29U A31G, the nonsense suppression is reported as 0.0421.
For G28A C68U, the nonsense suppression was 1.17.
A30G A54C gave a nonsense suppression of 0.077.
A30G A54U gave a nonsense suppression of 1.2.
Work on G28A C81U yielded a nonsense suppression of 1.2.
C27U A31C G61C gave a nonsense suppression of no more than 0.026.
A24U U63A showed a nonsense suppression of 0.119.
A24U U63C gave a nonsense suppression of 0.0344.
With G28A U76G the nonsense suppression was no more than 0.026.
Work on G28A U76C yielded a nonsense suppression of 1.09.
With G28U C79U the nonsense suppression was no more than 0.026.
G26A C27G gave a nonsense suppression of no more than 0.026.
Variant G26A C27A has a nonsense suppression of no more than 0.026.
G26A C29G A30G A33G showed a nonsense suppression of no more than 0.026.
For A24U A60U, the nonsense suppression was 0.0572.
With A24U A60G the nonsense suppression was 0.0422.
For G26C C29G, the nonsense suppression was 0.0685.
In the case of C29U G32U U57A A62G U63C G69C, the nonsense suppression is reported as no more than 0.026.
